In brackets after ≈: the same amount, converted by molar mass.
Key:
[1] = system: CQ-sensitive (CQS) and CQ-resistant (CQR) strains; details: strain not stated ref 11; cited from earlier work
P. falciparum (D6) = assay: in vitro antimalarial activity, plasmodial LDH; format: cell-based, Plasmodium falciparum; details: Plasmodium falciparum, D6, 72 h, read-out: P. falciparum (D6) IC50
P. falciparum (W2) = assay: in vitro antimalarial activity, plasmodial LDH; format: cell-based, Plasmodium falciparum; details: Plasmodium falciparum, W2, 72 h, read-out: P. falciparum (W2) IC50, CQ-resistant W2 strain, 72 h
Outline: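 P. falciparum-infected erythrocytes (2% parasitemia, 2% hematocrit) in RPMI 1640 with 10% human serum and 60 μg/mL amikacin. Exposed to test compound dilutions for 72 h at 37 °C under 90% N2/5% O2/5% CO2. LDH measured with Malstat reagent (30 min, room temperature), then NBT/PES for 1 h in the dark, stopped with 5% acetic acid, read at 650 nm. IC50 from dose-response curves.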

[2] = system: P. berghei (sensitive strain); assay: blood-schizontocidal activity against P. berghei infection in mice; format: in vivo, Plasmodium berghei; details: Swiss mice
Outline: (§1)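 Swiss mice of either sex (about 15–20 g, same age), six per group, inoculated intraperitoneally on day 0 with 1 × 10^7 infected erythrocytes from a donor mouse. Oral test compound at 100, 50, 25 or 10 mg/kg, CQ diphosphate (10 mg/kg/day × 4) or vehicle started 4 h later, on D0 to D+3. Giemsa tail-blood smears on D+4 and D+7. Curative: parasites eliminated, no relapse, all mice surviving to D+60.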

[3] = system: multidrug-resistant P. yoelii nigeriensis; assay: blood-schizontocidal activity against P. yoelii nigeriensis infection in mice; format: in vivo, Plasmodium yoelii nigeriensis; details: Swiss mice
Outline: as §1

[4] = system: SK-MEL, KB, BT-549, SK-OV-3, VERO and LLC-PK1 cells; assay: cytotoxicity, neutral red uptake assay; format: cell-based, mammalian; details: highest test concentration 4760 ng/mL
Outline: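 Cells seeded at 25 000/well and allowed 24 h to reach confluence. Test compound was then added and incubated 48 h. Viable cells were counted by a modified neutral red uptake method. The panel was four human cancer lines and two noncancerous mammalian kidney lines. Doxorubicin served as positive control and DMSO as negative control.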

[5] = system: L. donovani promastigotes; assay: in vitro antileishmanial activity, alamarBlue assay; format: cell-based, Leishmania donovani; details: Leishmania donovani, 48 h
C. albicans ATCC90028 = assay: in vitro antifungal activity; format: cell-based, Candida albicans
Outline: (§2)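 Modified NCCLS broth method in Sabouraud dextrose. Inoculum set by OD630 to 1.5 × 10^3 CFU/mL. Test compound serially diluted in 20% DMSO/saline, duplicate wells, up to 20 μg/mL. Incubated 70–74 h at 35 °C; 530 nm read before and after. IC50 is 50% growth inhibition; MIC is no detectable growth. MFC from clear wells subcultured on agar. Amphotericin B control.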

C. glabrata ATCC90030 = assay: in vitro antifungal activity; format: cell-based, Candida glabrata
Outline: as §2

C. krusei ATCC6258 = assay: in vitro antifungal activity; format: cell-based, Candida krusei
Outline: as §2

C. neoformans ATCC90113 = assay: in vitro antifungal activity; format: cell-based, Cryptococcus neoformans; details: Cryptococcus neoformans
Outline: as §2

A. fumigatus ATCC 90906 = assay: in vitro antifungal activity; format: cell-based, Aspergillus fumigatus; details: Aspergillus fumigatus
Outline: as §2

SA (ATCC29213) = assay: in vitro antibacterial activity; format: cell-based; details: Staphylococcus aureus
Outline: (§3)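 Test compound serially diluted in 20% DMSO/saline and plated in duplicate, up to 20 μg/mL. Inoculum in cation-adjusted Mueller–Hinton broth, pH 7.3, set by OD630 to 5 × 10^5 CFU/mL. Incubated 16–20 h at 35 °C; 530 nm read before and after. IC50 is 50% growth inhibition; MIC is no detectable growth. MBC from clear wells subcultured on agar. Ciprofloxacin control.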

MRSA (ATCC33591) = assay: in vitro antibacterial activity; format: cell-based, methicillin-resistant Staphylococcus aureus; details: Staphylococcus aureus, ATCC33591|MRSA, read-out: MIC, MRSA
Outline: as §3

[6] = system: M. intracellulare (ATCC23068); assay: in vitro antibacterial activity, modified alamarBlue procedure; format: cell-based, Mycobacterium intracellulare; details: Mycobacterium intracellulare
Outline: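 Modified alamarBlue microplate method. Test compound serially diluted in 20% DMSO/saline, duplicate wells, up to 20 μg/mL. Inoculum 2.0 × 10^6 CFU/mL in Middlebrook 7H9 with OADC, pH 7.3, containing 5% alamarBlue. Incubated 70–74 h at 37 °C, 10% CO2; fluorescence 544ex/590em read before and after. MIC: no blue-to-pink change. MBC by subculturing blue wells on agar. Ciprofloxacin control.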

COc1cc(NC(C)CCCN)c2nc(C(C)(C)C)ccc2c1 (centres unmarked) [2-tert-butylprimaquine]
in vitro antimalarial activity IC50 [1]: 0.039 µg/mL

CCN(CC)CCCC(C)Nc1ccnc2cc(Cl)ccc12 (centres unmarked) [CQ, chloroquine, reference compound]
IC50 (P. falciparum (D6)): 0.015 µg/mL (≈ 0.0469 µM) | IC50 (P. falciparum (W2)): 0.14 µg/mL (≈ 0.438 µM) | P. berghei blood-schizontocidal activity (mice cured/treated) ([2]; 10 mg/kg/day × 4, oral): active (2/6) | P. berghei blood-schizontocidal activity (mice cured/treated) ([2]; 25 mg/kg/day × 4, oral): curative (6/6) | P. berghei blood-schizontocidal activity (mice cured/treated) ([2]; 50 mg/kg/day × 4, oral): curative (6/6) | P. berghei blood-schizontocidal activity (mice cured/treated) ([2]; 100 mg/kg/day × 4, oral): curative (6/6) | P. yoelii nigeriensis blood-schizontocidal activity (mice cured/treated) ([3]; 25 mg/kg/day × 4, oral): inactive (0/6) | P. yoelii nigeriensis blood-schizontocidal activity (mice cured/treated) ([3]; 50 mg/kg/day × 4, oral): inactive (0/6) | P. yoelii nigeriensis blood-schizontocidal activity (mice cured/treated) ([3]; 100 mg/kg/day × 4, oral): inactive (0/6) | in vitro antimalarial activity IC50 [1]: 0.113 µg/mL

CCCCCCCOc1c(OC)cc(NC(C)CCCN)c2nc(C(C)(C)C)ccc12 (centres unmarked) [compound 48, N^4-(2-tert-Butyl-5-(heptyloxy)-6-methoxyquinolin-8-yl)pentane-1,4-diamine]
IC50 (P. falciparum (D6)): 0.05 µg/mL (≈ 0.116 µM) | IC50 (P. falciparum (W2)): 0.037 µg/mL (≈ 0.0861 µM) | cytotoxicity CTX [4]: NC (NC, not cytotoxic up to 4760 ng/mL (4.76 μg/mL)) | P. berghei blood-schizontocidal activity (mice cured/treated) ([2]; 10 mg/kg/day × 4, oral): active (4/6) | P. berghei blood-schizontocidal activity (mice cured/treated) ([2]; 25 mg/kg/day × 4, oral): curative (6/6) | P. berghei blood-schizontocidal activity (mice cured/treated) ([2]; 50 mg/kg/day × 4, oral): curative (6/6) | P. berghei blood-schizontocidal activity (mice cured/treated) ([2]; 100 mg/kg/day × 4, oral): curative (6/6) | P. yoelii nigeriensis blood-schizontocidal activity (mice cured/treated) ([3]; 25 mg/kg/day × 4, oral): inactive (0/6) | P. yoelii nigeriensis blood-schizontocidal activity (mice cured/treated) ([3]; 50 mg/kg/day × 4, oral): active (3/6) | P. yoelii nigeriensis blood-schizontocidal activity (mice cured/treated) ([3]; 100 mg/kg/day × 4, oral): active (4/6) | IC50 ([5]; read-out: L. donovani IC50, promastigotes, 48 h): 5 µg/mL (≈ 11.6 µM) | IC90 ([5]; read-out: L. donovani IC90, promastigotes, 48 h): > 40 µg/mL | C. albicans MFC (C. albicans ATCC90028): 10.00 µg/mL | C. albicans MIC (C. albicans ATCC90028): 10.00 µg/mL | IC50 (C. albicans ATCC90028; Candida albicans, ATCC90028, read-out: C. albicans IC50): 4.93 µg/mL (≈ 11.5 µM) | MIC (C. albicans ATCC90028; Candida albicans, ATCC90028, read-out: C. albicans MIC): 10 µg/mL (≈ 23.3 µM) | C. glabrata MFC (C. glabrata ATCC90030): 5.00 µg/mL | C. glabrata MIC (C. glabrata ATCC90030): 5.00 µg/mL | C. krusei MFC (C. krusei ATCC6258): 5.00 µg/mL | C. krusei MIC (C. krusei ATCC6258): 5.00 µg/mL | IC50 (C. neoformans ATCC90113; ATCC90113, read-out: C. neoformans IC50): 2.07 µg/mL (≈ 4.82 µM) | MFC (C. neoformans ATCC90113; ATCC90113, read-out: C. neoformans MFC): 2.5 µg/mL (≈ 5.82 µM) | MIC (C. neoformans ATCC90113; ATCC90113, read-out: C. neoformans MIC): 2.5 µg/mL (≈ 5.82 µM) | IC50 (A. fumigatus ATCC 90906; ATCC90906, read-out: A. fumigatus IC50): 6 µg/mL (≈ 14 µM) | MFC (A. fumigatus ATCC 90906; ATCC90906, read-out: A. fumigatus MFC): > 20 µg/mL | MIC (A. fumigatus ATCC 90906; ATCC90906, read-out: A. fumigatus MIC): > 20 µg/mL | IC50 (SA (ATCC29213); ATCC29213, read-out: IC50 (concentration that affords 50% growth inhibition), SA): 2.77 µg/mL (≈ 6.45 µM) | MBC (SA (ATCC29213); ATCC29213, read-out: MBC (minimum bactericidal concentration), SA): 20 µg/mL (≈ 46.5 µM) | MIC (SA (ATCC29213); ATCC29213, read-out: MIC, SA): 5 µg/mL (≈ 11.6 µM) | MIC (MRSA (ATCC33591)): 5 µg/mL (≈ 11.6 µM) | IC50 ([6]; ATCC23068, read-out: IC50 (concentration that affords 50% growth inhibition), M. intracellulare): 3.72 µg/mL (≈ 8.66 µM) | MBC ([6]; ATCC23068, read-out: MBC (minimum bactericidal concentration), M. intracellulare): 5 µg/mL (≈ 11.6 µM) | MIC ([6]; ATCC23068, read-out: MIC, M. intracellulare): 5 µg/mL (≈ 11.6 µM)
